Data set [1] can be described thus: Intrinsic clearance in mouse liver microsomes assessed as parent compound at 1 uM after 60 mins in presence of NADPH by LC-MS analysis. In kind it is ADME, Microsome. Put shortly: (§1)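 Mouse liver microsomes (0.5 mg/mL final protein) in 0.1 M phosphate, pH 7.4, with compound at 1 μM, 37 °C with shaking. Aliquots were quenched in cold acetonitrile and centrifuged; LC–MS gave parent peak area at 60 min relative to 0 min.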
For orientation: Liver microsomes are a subcellular fraction often used to study metabolism.

Data set [2] in a line: Resistant index, ratio of EC50 for antiplasmodial activity against chloroquine-resistant Plasmodium falciparum Dd2 to antiplasmodial activity against chloroquine-sensitive Plasmodium falciparum 3D7. In kind it is functional.
For data set [3], the system named is Plasmodium falciparum. Nature of the data set: Antiplasmodial activity against synchronized chloroquine-resistant Plasmodium falciparum Dd2 reduction in microbial growth at 5 times of EC50 treated with compound at 42 hrs post infection measured after 12 hrs by Giemsa staining-based microscopic analysis. Format: functional, organism-based. Summed up: (§2)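 Dd2 cultures tightly synchronized by magnetic separation and sorbitol were dosed at 5 × EC50 at 6, 18, 30 or 42 h post-invasion. Controls: DHA 50 nM, atovaquone 6.6 nM, DMSO 0.1%. Sampled every 12 h for Giemsa thin smears and for flow cytometry: glutaraldehyde/paraformaldehyde fixation, Triton permeabilization, RNAse, 500 nM YOYO-1, 500,000 events/sample. Three independent biological replicates.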

The test system of data set [4] is Plasmodium falciparum. In words: Antiplasmodial activity against synchronous gametocyte late stage of Plasmodium falciparum 3D7 harboring luc7 incubated for 72 hrs by ONE-Glo luciferase assay. As to conditions: 3D7, 72 h. Format: functional, organism-based. Put shortly: (§3)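 Gametocytes of P. falciparum 3D7 luc7 induced by nutrient starvation, cultured in heparin medium to remove asexual stages, Percoll-purified as early (II–III) or late (IV–V) stage. 50,000 gametocytes/well exposed 72 h to a 19-point gradient, 0.038 nM–10 μM. ONE-Glo luciferase read after 5 min. EC50 by nonlinear curve fit; three experiments.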

Data set [5] has as its system Plasmodium berghei. In words: Antiplasmodial activity against Plasmodium berghei ANKA expressing luciferase infected in Swiss Webster mouse at 25 mg/kg, po for 5 days using monophosphate salt form of compound by luminescence based assay. In kind it is functional, organism-based. The following applies: time 5.0 day. Summed up:
(§4)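 Female Swiss Webster mice got 10³ RBC infected with luciferase-expressing P. berghei ANKA. From 48 h post-infection, groups of five were gavaged once daily for 5 days in 2% methylcellulose/0.5% Tween 80, against a vehicle control. On day 7, mice received 150 mg/kg D-luciferin in PBS, and bioluminescence was imaged by IVIS as a measure of parasite load.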

For data set [6], the system named is Plasmodium falciparum. In words: Induction of morphological changes in chloroquine-resistant Plasmodium falciparum Dd2 assessed as appearance of membrane-bound structure at 5 times of EC50 measured after 1.5 to 12 hrs by TEM analysis. Format: functional, organism-based. As to conditions: time hrs 1.5-12. Summed up: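 Fixed in 2% paraformaldehyde/2.5% glutaraldehyde in cacodylate pH 7.4, post-fixed in 1% OsO₄, en bloc 1% uranyl acetate, ethanol-dehydrated, Eponate-embedded. 95 nm sections stained with uranyl acetate/lead citrate for TEM.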

Data set [7] can be described thus: Toxicity in BALB/c mouse infected with Plasmodium berghei ANKA expressing luciferase assessed as hypotrichosis at 25 to 100 mg/kg, po for 4 days measured up to 30 days. Format: organism-based. As to conditions: in vivo, 96 h, dose 25-100 mg/kg, time 4 day. Summed up:
(§5)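 Female BALB/c mice (10 weeks, ~20 g), five per group, were inoculated i.p. with 10⁶ P. berghei ANKA 676m1cl1-parasitized RBC. Oral gavage in 2% methylcellulose/0.5% Tween 80, once daily for 4 days starting 4 h post-infection, against a vehicle control. Tail-blood Giemsa smears from day 4. Signs and body weight were followed. Sacrifice at 40% parasitemia; cure meant a negative smear at day 30. Kaplan–Meier, log-rank.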

For data set [8], the system named is Hemozoin. In words: Inhibition of beta-hematin formation at 12.5 to 200 uM after 16 hrs by inverted microscopic analysis. The following applies: dose microM 12.5-200, time 16.0 hrs. Summed up: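 Hemin (2 mM stock in 0.1 M NaOH; 100 μM final), propionate buffer pH 5.2 and sonicated phosphatidylcholine were incubated with a compound concentration series for 16 h at 37 °C with gentle shaking. Crystals were imaged by inverted microscope before quenching with 7.5% SDS in bicarbonate, pH 9.1. Free hemin was measured at 405 nm against a 0–16 μM calibration. Three independent experiments.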

Data set [9] concerns Plasmodium falciparum. In words: Antiplasmodial activity against synchronized chloroquine-resistant Plasmodium falciparum Dd2 reduction in microbial growth 5 times of EC50 treated with compound at 6 to 30 hrs post infection measured after 12 hrs by Giemsa staining-based microscopic analysis. Format: functional, organism-based. Put shortly:
as §2

Data set [10] is described as follows: Toxicity in BALB/c mouse infected with Plasmodium berghei ANKA expressing luciferase assessed as reduction in weight at 25 to 100 mg/kg, po for 4 days measured up to 30 days. Format: organism-based. As to conditions: in vivo, 96 h, dose 25-100 mg/kg, time 4 day. Put shortly:
as §5

The test system of data set [11] is HepG2. Nature of the data set: Cytotoxicity against human HepG2 cells assessed as reduction in cell viability after 48 hrs by MTS assay. In kind it is cell-based. As to conditions: HepG2, 48 h. Summed up:
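HepG2 cells were seeded at 2250 per well and grown 24 h at 37 °C, 5% CO₂. Serial dilutions starting at 25 μM were added for a further 48 h. MTS was then added for 3 h at 37 °C and absorbance read at 490 nm. EC₅₀ came from nonlinear dose–response fits.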
On the technique in general: Formazan colour is commonly taken as a measure of viable cells.

In data set [12] the test system is Plasmodium falciparum. In words: Antiplasmodial activity against synchronous gametocyte early stage of Plasmodium falciparum 3D7 harboring luc7 incubated for 72 hrs by ONE-Glo luciferase assay. The following applies: 3D7, 72 h. Format: functional, organism-based. Put shortly: as §3
Data set [13] is described as follows: Selectivity index, ratio of EC50 for cytotoxicity against human HepG2 cells to antiplasmodial activity against chloroquine-resistant Plasmodium falciparum Dd2. The following applies: read-out: Ratio EC50. In kind it is toxicity, cell-based.
The test system of data set [14] is Plasmodium falciparum. In words: Parasiticidal activity against chloroquine-resistant Plasmodium falciparum Dd2 infected in RBC assessed as reduction in parasitemia at 5 times of EC50 incubated for 6 to 48 hrs followed by compound washout and then incubated for 96 hrs by Giemsa staining based microscopic analysis. In kind it is functional, organism-based. As to conditions: time hrs 6-48. Put shortly:
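Controls: 0.15% DMSO, DHA 50 nM, atovaquone 6.6 nM. Drug removed by three RPMI washes, then parasitemia followed daily for 96 h by Giemsa thin smears. Three independent biological replicates.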

The subject of data set [15] is Plasmodium falciparum. In words: Antiplasmodial activity against synchronized chloroquine-resistant Plasmodium falciparum Dd2 reduction in microbial growth 5 times of EC50 treated with compound at 6 to 30 hrs post infection measured after 12 hrs by YOYO-1 staining-based flow cytometric analysis. In kind it is functional, organism-based. Put shortly: as §2
For orientation: Flow cytometry measures light scatter and fluorescence of single cells or particles in a stream.

Data set [16] relates to Plasmodium falciparum. In words: Antiplasmodial activity against chloroquine-resistant Plasmodium falciparum Dd2 infected in human erythrocytes assessed as reduction in microbial growth after 72 hrs by SYBR green I staining based fluorescence assay. Format: functional, organism-based. The following applies: Dd2, Erythrocyte. Put shortly: (§6)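 SYBR Green I assay: twofold serial dilutions on P. falciparum cultures at 1% parasitemia, 1% hematocrit, 37 °C, 5% CO₂, 72 h, max 0.1% DMSO. DMSO and CQ as growth and inhibition controls. Plates frozen at −80 °C, thawed, lysed in Tris/saponin/EDTA/Triton buffer with 0.01% SYBR Green I, 1 h dark at room temperature. Fluorescence read at 485 ex/530 em. EC50 by nonlinear dose–response fit.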

For data set [17], the system named is Plasmodium berghei. In words: Antiplasmodial activity against Plasmodium berghei ANKA expressing luciferase infected in BALB/c mouse assessed as mean survival days at 100 mg/kg, po for 4 days using monophosphate salt form of compound (reference value: 8 day). In kind it is functional. As to conditions: time 4 day.
Data set [18] in a line: Stability of compound in mouse liver microsomes assessed as parent compound remaining at 1 uM after 60 mins in presence of NADPH by LC-MS analysis. As to conditions: 1 h. In kind it is ADME, Microsome. Put shortly:
as §1

The nature of data set [19]: Toxicity in BALB/c mouse infected with Plasmodium berghei ANKA expressing luciferase assessed as reduction in mobility at 25 to 100 mg/kg, po for 4 days measured up to 30 days. In kind it is organism-based. As to conditions: in vivo, 96 h, dose 25-100 mg/kg, time 4 day. Summed up:
as §5

A short description of data set [20]: Toxicity in BALB/c mouse infected with Plasmodium berghei ANKA expressing luciferase assessed as hunched posture at 25 to 100 mg/kg, po for 4 days measured up to 30 days. In kind it is organism-based. As to conditions: in vivo, 96 h, dose 25-100 mg/kg, time 4 day. Put shortly: as §5
The subject of data set [21] is Plasmodium berghei. In words: Antiplasmodial activity against Plasmodium berghei ANKA expressing luciferase infected in BALB/c mouse at 25 mg/kg, po for 4 days using monophosphate salt form of compound by Giemsa staining based microscopic analysis. In kind it is functional, organism-based. As to conditions: time 4.0 day. Put shortly:
as §5

Data set [22] has as its system Plasmodium falciparum. Nature of the data set: Antiplasmodial activity against chloroquine-sensitive Plasmodium falciparum 3D7 infected in human erythrocytes assessed as reduction in microbial growth after 72 hrs by SYBR green I staining based fluorescence assay. Format: functional, organism-based. As to conditions: 3D7, Erythrocyte. Put shortly: as §6
For data set [23], the system named is Plasmodium falciparum. In words: Antiplasmodial activity against synchronized chloroquine-resistant Plasmodium falciparum Dd2 reduction in microbial growth 5 times of EC50 treated with compound at 42 hrs post infection measured after 12 hrs by YOYO-1 staining-based flow cytometric analysis. Format: functional, organism-based. Put shortly:
as §2

In data set [24] the test system is Plasmodium berghei. Nature of the data set: Antiplasmodial activity against Plasmodium berghei ANKA expressing luciferase infected in Swiss Webster mouse at 100 mg/kg, po for 5 days using monophosphate salt form of compound by luminescence based assay. Format: functional, organism-based. The following applies: time 5.0 day. Put shortly: as §4
The nature of data set [25]: Stability of compound in mouse liver microsomes assessed as parent compound remaining after 60 mins in presence of NADPH by LC-MS analysis. Format: ADME, Microsome. As to conditions: read-out: Stabilty.
Data set [26] in a line: Half life in mouse liver microsomes after 60 mins in presence of NADPH by LC-MS analysis. Format: ADME, Microsome.
Data set [27] can be described thus: Drug level in mouse liver microsomes treated with 6-chloro-2-(4-fluorostyryl)-N-(2-(4-methylpiperazin-1-yl)ethyl)quinolin-4-amine measured up to 60 mins by LC-MS analysis. In kind it is ADME, Microsome. The following applies: 1 h. Summed up:
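Microsomal incubations: mouse liver microsomes at 0.5 mg/mL, 1 μM compound, pH 7.4 phosphate, 37 °C, NADPH-regenerating system. The metabolite mixture was analysed by LC–MS after 15, 30 and 60 min.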

Structures are written as SMILES. Calls of active or inactive are those of the source.

For the compound `CN(C)CCNc1cc(/C=C/c2ccc(C(F)(F)F)cc2)nc2ccc(Cl)cc12`, in data set [1], the CLH was 13.3 µL/min/mg. For the same compound, the Ratio EC50 in data set [2] was determined as 0.6. Besides, the outcome in [3] and in data set [23] was inactive. The concentration for a half-maximal effect (EC50) was found to be 394 nM in [4]; 11200 nM in data set [11]; 472 nM in [12]; 10.9 nM in data set [16]; 16.8 nM in data set [22]. Further, the outcome in [5], in [6], in [9], in [14], in data set [15] and in [21] was Active. Further, the outcome in data set [24] was Active. Further, the Activity result in [7], in [10], in data set [19] and in [20] was “Non-Toxic” each time. Further, the inhibition result in data set [8] is “inactive”. Besides, the selectivity ratio in data set [13] worked out at 1030. Besides, the MSD in [17] was found to be 30 days. Moreover, the Stabilty in data set [18] turned out to be 67.1%.

Turning to `CCN(CC)CCCC(C)Nc1cc(/C=C/c2ccc([N+](=O)[O-])cc2)nc2ccc(OC)cc12` (centres undefined), in [1], the CLH was 33.4 µL/min/mg. In addition, the Ratio EC50 in data set [2] was determined as 0.6. For the same compound, the remaining at 1 h in data set [25] is 47.8%. The EC50 in data set [11] was 7020 nM; in data set [16], 67 nM; in [22], 119 nM. In addition, the selectivity ratio in data set [13] stood at 105. For the same compound, the Stabilty in [18] came out at 36.7%. Further, the half-life in [26] stood at 56.2 min.

For `Fc1ccc(/C=C/c2cc(NCCN3CCNCC3)c3cc(Cl)ccc3n2)cc1`, the Drug uptake entry in data set [27] is reported as “Active”.

What is called EC50 is the concentration giving half of the maximal effect. The half-life is the time needed for the level to fall by half in the phase considered.
